Laboratory results as given in ChEMBL document CHEMBL1122111, “Allergenic alpha-methylene-gamma-butyrolactones. Stereospecific syntheses of (+)- and (-)-gamma-methyl-alpha-methylene-gamma-butyrolactones. A study of the specificity of (+) and (-) enantiomers in inducing allergic contact dermatitis” (1982).

Key:
Type in all cases: functional
[1] = organism: Cavia porcellus; test: Tested for effect on guinea pigs sensitized with (R)-5-Methyl-3-methylene -dihydro -furan-2-one, Number of sensitive animals out of 8 tested
How it was run: (§1)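 Female albino Hartley guinea pigs (250–300 g) received three 0.1-mL intradermal nuchal injections on alternate days of a 1:1 FCA/saline emulsion with 5% (+)-enantiomer. After 2 weeks rest, 0.25 mL of 1% or 2% methylene chloride solution was deposited on a 2-cm2 circle and read every 24 h. Erythema/swelling was scored 0–3; av = summed intensities divided by animal number.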

[2] = organism: Cavia porcellus; test: Tested for effect on guinea pigs sensitized with (R)-5-Methyl-3-methylene -dihydro -furan-2-one, number of animals showing erythema and swelling of the test area; how it was run: as §1
[3] = organism: Cavia porcellus; test: Tested for effect on guinea pigs sensitized with (S)5-Methyl-3-methylene-dihydro- furan-2-one number of animals showing no reaction
How it was run: (§2)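 Sensitization: female albino Hartley guinea pigs (250–300 g) were given three alternate-day 0.1-mL intradermal nuchal injections of 1:1 FCA/saline emulsion containing 5% (−)-enantiomer. Challenge after 2 weeks rest used 0.25 mL of 1% or 2% methylene chloride solution on a 2-cm2 area, read every 24 h. The scale was 0 (none) to 3 (erythema/swelling beyond area); av = summed scores/animals.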

[4] = organism: Cavia porcellus; test: Tested for effect on guinea pigs sensitized with (S)5-Methyl-3-methylene-dihydro- furan-2-one; Number of sensitive animals out of 8 tested; how it was run: as §2
[5] = organism: Cavia porcellus; test: Tested for effect on guinea pigs sensitized with (S)5-Methyl-3-methylene-dihydro- furan-2-one number of animals showing erythema covering the part of the test area; how it was run: as §2
[6] = organism: Cavia porcellus; test: Tested for effect on guinea pigs sensitized with (S)5-Methyl-3-methylene-dihydro- furan-2-onenumber of animals showing erythema covering the whole test area; how it was run: as §2
[7] = organism: Cavia porcellus; test: Tested for effect on guinea pigs sensitized with (+/-)-5-Methyl-3-methylene-dihydro-furan-2-one,number of animals showing erythema covering the part of the test area
How it was run: (§3)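 Female albino Hartley guinea pigs (250–300 g), sensitized by three intradermal nuchal injections of 0.1 mL on alternate days. The emulsion was 1:1 FCA/saline with 10% racemate (5% of each antipode). After 2 weeks rest, 0.25 mL of 1% or 2% methylene chloride solution was applied to a 2-cm2 area. Reactions were scored 0–3 every 24 h; av = summed scores/animals.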

[8] = organism: Cavia porcellus; test: Tested for effect on guinea pigs sensitized with (S)5-Methyl-3-methylene-dihydro- furan-2-one number of animals showing erythema and swelling of the test area.; how it was run: as §2
[9] = organism: Cavia porcellus; test: Tested for effect on guinea pigs sensitized with (R)-5-Methyl-3-methylene -dihydro -furan-2-one,number of animals showing erythema covering the whole test area; how it was run: as §1
[10] = organism: Cavia porcellus; test: Tested for effect on guinea pigs sensitized with (+/-)-5-Methyl-3-methylene-dihydro-furan-2-one number of animals showing erythema and swelling of the test area; how it was run: as §3
[11] = organism: Cavia porcellus; test: Tested for effect on guinea pigs sensitized with (+/-)-5-Methyl-3-methylene-dihydro-furan-2-one, Number of sensitive animals out of 8 tested; how it was run: as §3
[12] = organism: Cavia porcellus; test: Tested for effect on guinea pigs sensitized with (S)5-Methyl-3-methylene-dihydro- furan-2-one,av is calculated by adding the test intensity and divided by the number of animals; how it was run: as §2
[13] = organism: Cavia porcellus; test: Tested for effect on guinea pigs sensitized with (+/-)-5-Methyl-3-methylene-dihydro-furan-2-one,number of animals showing erythema covering the whole test area; how it was run: as §3
[14] = organism: Cavia porcellus; test: Tested for effect on guinea pigs sensitized with (R)-5-Methyl-3-methylene -dihydro -furan-2-one,number of animals showing erythema covering the part of the test area; how it was run: as §1
[15] = organism: Cavia porcellus; test: Tested for effect on guinea pigs sensitized with (R)-5-Methyl-3-methylene -dihydro -furan-2-one,number of animals showing no reaction; how it was run: as §1
[16] = organism: Cavia porcellus; test: Tested for effect on guinea pigs sensitized with (+/-)-5-Methyl-3-methylene-dihydro-furan-2-one,number of animals showing no reaction; how it was run: as §3
[17] = organism: Cavia porcellus; test: Tested for effect on guinea pigs sensitized with (+/-)-5-Methyl-3-methylene-dihydro-furan-2-one, av is calculated by adding the test intensity and divided by the number of animals; how it was run: as §3
[18] = organism: Cavia porcellus; test: Tested for effect on guinea pigs sensitized with (R)-5-Methyl-3-methylene -dihydro -furan-2-one,av is calculated by adding the test intensity and divided by the number of animals; how it was run: as §1

## C=C1C[C@@H](C)OC1=O
[1]
  No. of sensitive animals: 8
[2]
  Skin tests intensity: 3
[3]
  Skin tests intensity: 0
[4]
  No. of sensitive animals: 8
[5]
  Skin tests intensity: 3
[6]
  Skin tests intensity: 5
[7]
  Skin tests intensity: 1
[8]
  Skin tests intensity: 0
[9]
  Skin tests intensity: 4
[10]
  Skin tests intensity: 6
[11]
  No. of sensitive animals: 8
[12]
  av: 0.8
[13]
  Skin tests intensity: 1
[14]
  Skin tests intensity: 1
[15]
  Skin tests intensity: 0
[16]
  Skin tests intensity: 0
[17]
  av: 1.7
[18]
  av: 1.3
